# From ChEMBL document CHEMBL3779898, “3,3'-OH curcumin causes apoptosis in HepG2 cells through ROS-mediated pathway” (Eur J Med Chem, 2016)
# Calls of active or inactive are those of the source. The rule behind the calls is not given here.
# Legend:
# HepG2 [1] = experiment: Cytotoxicity against human HepG2 cells assessed as reduction in cell viability after 48 hrs by MTT assay; type: functional, cell-based; details: HepG2, 48 h
# How it was run: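 HepG2 seeded at 3×10^3/well, grown 24 h, then exposed to compounds for 48 h. MTT (0.5 mg/mL) added for 4 h, formazan dissolved in DMSO, absorbance read at 570 nm. IC50 = concentration giving 50% loss of viability; mean ± SD of three determinations.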
# Serum = experiment: Stability in RPMI-1640 medium containing 10% fetal calf serum at 25 uM incubated for 20 to 120 mins at 25 degC; type: ADME, Bos taurus; details: cattle
# HepG2 [2] = experiment: Potency index, ratio of curcumin IC50 to compound IC50 for human HepG2 cells; type: functional
# How it was run: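 Derived from MTT IC50 values in HepG2 after 48 h treatment, means of three determinations.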
# HepG2 [3] = experiment: Induction of apoptosis in human HepG2 cells assessed as early apoptotic cells at 12.5 uM after 24 hrs by Annexin V-FITC/propidium iodide staining based flow cytometry (reference value: 2.8%); type: functional
# How it was run: (§1)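 HepG2 plated at 5×10^5/well, grown 24 h, then treated 24 h; where indicated, 1 h pretreatment with 5 mM GSH or NAC. Cells stained with Annexin V-FITC/PI; 10,000 cells per sample analysed by flow cytometry into early apoptotic, late apoptotic and necrotic quadrants; triplicate.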
# HepG2 [4] = experiment: Induction of apoptosis in human HepG2 cells assessed as early apoptotic cells at 25 uM after 24 hrs by Annexin V-FITC/propidium iodide staining based flow cytometry (reference value: 2.8%); type: functional; how it was run: as §1
# HepG2 [5] = experiment: Induction of apoptosis in human HepG2 cells assessed as early apoptotic cells at 37.5 uM after 24 hrs by Annexin V-FITC/propidium iodide staining based flow cytometry (reference value: 2.8%); type: functional; how it was run: as §1
# HepG2 [6] = experiment: Induction of apoptosis in human HepG2 cells assessed as early apoptotic cells at 50 uM after 24 hrs by Annexin V-FITC/propidium iodide staining based flow cytometry (reference value: 2.8%); type: functional; how it was run: as §1
# HepG2 [7] = experiment: Induction of apoptosis in human HepG2 cells assessed as early apoptotic cells at 50 uM after 24 hrs pretreated with 5 mM glutathione for 1 hr by Annexin V-FITC/propidium iodide staining based flow cytometry (reference value: 2.8%); type: functional; how it was run: as §1
# HepG2 [8] = experiment: Induction of apoptosis in human HepG2 cells assessed as early apoptotic cells at 50 uM after 24 hrs pretreated with 5 mM N-acetylcysteine for 1 hr by Annexin V-FITC/propidium iodide staining based flow cytometry (reference value: 2.8%); type: functional; how it was run: as §1
# HepG2 [9] = experiment: Induction of apoptosis in human HepG2 cells assessed as late apoptotic cells at 12.5 uM after 24 hrs by Annexin V-FITC/propidium iodide staining based flow cytometry (reference value: 5.4%); type: functional; how it was run: as §1
# HepG2 [10] = experiment: Induction of apoptosis in human HepG2 cells assessed as late apoptotic cells at 25 uM after 24 hrs by Annexin V-FITC/propidium iodide staining based flow cytometry (reference value: 5.4%); type: functional; how it was run: as §1
# HepG2 [11] = experiment: Induction of apoptosis in human HepG2 cells assessed as late apoptotic cells at 37.5 uM after 24 hrs by Annexin V-FITC/propidium iodide staining based flow cytometry (reference value: 5.4%); type: functional; how it was run: as §1
# HepG2 [12] = experiment: Induction of apoptosis in human HepG2 cells assessed as late apoptotic cells at 50 uM after 24 hrs by Annexin V-FITC/propidium iodide staining based flow cytometry (reference value: 5.4%); type: functional; how it was run: as §1
# HepG2 [13] = experiment: Induction of apoptosis in human HepG2 cells assessed as late apoptotic cells at 50 uM after 24 hrs pretreated with 5 mM glutathione for 1 hr by Annexin V-FITC/propidium iodide staining based flow cytometry (reference value: 5.4%); type: functional; how it was run: as §1
# HepG2 [14] = experiment: Induction of apoptosis in human HepG2 cells assessed as late apoptotic cells at 50 uM after 24 hrs pretreated with 5 mM N-acetylcysteine for 1 hr by Annexin V-FITC/propidium iodide staining based flow cytometry (reference value: 5.4%); type: functional; how it was run: as §1
# HepG2 [15] = experiment: Induction of apoptosis in human HepG2 cells assessed as necrotic cells at 12.5 uM after 24 hrs by Annexin V-FITC/propidium iodide staining based flow cytometry (reference value: 1.6%); type: functional; how it was run: as §1
# HepG2 [16] = experiment: Induction of apoptosis in human HepG2 cells assessed as necrotic cells at 25 uM after 24 hrs by Annexin V-FITC/propidium iodide staining based flow cytometry (reference value: 1.6%); type: functional; how it was run: as §1
# HepG2 [17] = experiment: Induction of apoptosis in human HepG2 cells assessed as necrotic cells at 37.5 uM after 24 hrs by Annexin V-FITC/propidium iodide staining based flow cytometry (reference value: 1.6%); type: functional; how it was run: as §1
# HepG2 [18] = experiment: Induction of apoptosis in human HepG2 cells assessed as necrotic cells at 50 uM after 24 hrs by Annexin V-FITC/propidium iodide staining based flow cytometry (reference value: 1.6%); type: functional; how it was run: as §1
# HepG2 [19] = experiment: Induction of apoptosis in human HepG2 cells assessed as necrotic cells at 50 uM after 24 hrs pretreated with 5 mM glutathione for 1 hr by Annexin V-FITC/propidium iodide staining based flow cytometry (reference value: 1.6%); type: functional; how it was run: as §1
# HepG2 [20] = experiment: Induction of apoptosis in human HepG2 cells assessed as necrotic cells at 50 uM after 24 hrs pretreated with 5 mM N-acetylcysteine for 1 hr by Annexin V-FITC/propidium iodide staining based flow cytometry (reference value: 1.6%); type: functional; how it was run: as §1
# HepG2 [21] = experiment: Induction of apoptosis in human HepG2 cells after 24 hrs by Annexin V-FITC/propidium iodide staining based flow cytometry; type: functional, cell-based; how it was run: as §1
# HepG2 [22] = experiment: Induction of intracellular ROS production in human HepG2 cells at 50 uM after 6 hrs by DCFH-DA staining based flow cytometry relative to control; type: functional
# How it was run: (§2)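 Cells treated with 50 μM compound for 6 h, with or without 1 h catalase pretreatment; stained with 3 μM DCFH-DA for 30 min at 37 °C in the dark, washed, DCF fluorescence read by flow cytometry (488/530 nm); triplicate.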
# HepG2 [23] = experiment: Induction of intracellular ROS production in human HepG2 cells at 50 uM after 6 hrs by DCFH-DA staining based flow cytometry in presence of catalase; type: functional, cell-based; how it was run: as §2
# HepG2 [24] = experiment: Induction of superoxide radical generation production in human HepG2 cells at 50 uM incubated for 6 hrs by DHE staining based flow cytometry; type: functional, cell-based
# How it was run: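 Cells incubated 6 h with 50 μM compound, stained with 3 μM DHE for 30 min at 37 °C in the dark, and analysed by flow cytometry; triplicate.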
# HepG2 [25] = experiment: Cellular uptake in human HepG2 cells at 50 uM after 1 hr; type: ADME, cell-based; details: hepg2, 1 h
# How it was run: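 HepG2 cells exposed to 50 μM for varying incubation periods; cells lysed, lysate extracted with methanol, and uptake estimated by absorbance of the extract.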
# HepG2 [26] = experiment: Induction of intracellular ROS production in human HepG2 cells assessed as decrease in GSH/GSSG ratio incubated for 6 hrs by glutathione reductase-DTNB recycling assay; type: functional, cell-based
# How it was run: (§3)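 HepG2 (5×10^5/well) grown 24 h, treated 6 h, then lysed in ice-cold 10 mM HCl by three freeze–thaw cycles; part of lysate used for protein. Proteins precipitated with 6.5% 5-sulfosalicylic acid; supernatant assayed for total GSH and GSSG by glutathione reductase–DTNB recycling; triplicate.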
# HepG2 [27] = experiment: Induction of intracellular ROS production in human HepG2 cells assessed as decrease in GSH/GSSG ratio at 50 uM incubated for 6 hrs by glutathione reductase-DTNB recycling assay relative to control; type: functional; how it was run: as §3
# HepG2 [28] = experiment: Induction of lipid peroxidation in human HepG2 cells assessed as increase in malondialdehyde formation after 18 hrs; type: functional, cell-based
# How it was run: (§4)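 HepG2 (5×10^5/well) grown 24 h, treated 18 h at 6.25, 25, 37.5 or 50 μM, lysed in ice-cold water by freeze–thaw. Lysate heated 1 h at 95 °C with 0.4% thiobarbituric acid, 0.5% SDS, 9.4% acetic acid (pH 3.5), centrifuged, A532 read. MDA quantified against a tetramethoxypropane standard curve, expressed as pmol/mg protein; triplicate.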
# HepG2 [29] = experiment: Induction of lipid peroxidation in human HepG2 cells assessed as increase in malondialdehyde formation at 50 uM after 18 hrs relative to control; type: functional; how it was run: as §4
# HepG2 [30] = experiment: Cytotoxicity against human HepG2 cells assessed as reduction in cell viability at 50 uM after 48 hrs by MTT assay in presence of 5mM glutathione; type: functional, cell-based
# How it was run: (§5)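 HepG2 cells pretreated 1 h with 5 mM NAC or 5 mM GSH, then exposed to 50 μM test compound; viability measured by MTT (0.5 mg/mL, 4 h, DMSO solubilisation, 570 nm).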
# HepG2 [31] = experiment: Cytotoxicity against human HepG2 cells assessed as reduction in cell viability at 50 uM after 48 hrs by MTT assay in presence of 5mM N-acetylcysteine; type: functional, cell-based; how it was run: as §5
# HepG2 [32] = experiment: Induction of intracellular ROS production in human HepG2 cells at 50 uM after 3 to 6 hrs by DCFH-DA staining based flow cytometry in presence of 5mM glutathione; type: functional, cell-based
# How it was run: (§6)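 HepG2 pretreated 1 h with 5 mM GSH or 5 mM NAC, then exposed to 50 μM compound for the indicated time; loaded with 3 μM DCFH-DA for 30 min at 37 °C in the dark, washed with PBS, DCF fluorescence read by flow cytometry (ex 488, em 530 nm).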
# HepG2 [33] = experiment: Induction of intracellular ROS production in human HepG2 cells at 50 uM after 3 to 6 hrs by DCFH-DA staining based flow cytometry in presence of 5mM N-acetylcysteine; type: functional, cell-based; how it was run: as §6
# HepG2 [34] = experiment: Induction of mitochondrial membrane potential loss in human HepG2 cells at 50 uM after 18 hrs by rhodamine 123 staining based flow cytometry in presence of 5mM glutathione; type: functional, cell-based
# How it was run: (§7)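 HepG2 pretreated 1 h with 5 mM GSH or 5 mM NAC, then exposed to 50 μM compound for the indicated time; Rhodamine 123 fluorescence measured by flow cytometry; triplicate.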
# HepG2 [35] = experiment: Induction of mitochondrial membrane potential loss in human HepG2 cells at 50 uM after 18 hrs by rhodamine 123 staining based flow cytometry in presence of 5mM N-acetylcysteine; type: functional, cell-based; how it was run: as §7
# HepG2 [36] = experiment: Induction of apoptosis in human HepG2 cells assessed as early apoptotic cells at 5 mM after 24 hrs by Annexin V-FITC/propidium iodide staining based flow cytometry (reference value: 2.8%); type: functional; how it was run: as §1
# HepG2 [37] = experiment: Induction of apoptosis in human HepG2 cells assessed as late apoptotic cells at 5 mM after 24 hrs by Annexin V-FITC/propidium iodide staining based flow cytometry (reference value: 5.4%); type: functional; how it was run: as §1
# HepG2 [38] = experiment: Induction of apoptosis in human HepG2 cells assessed as necrotic cells at 5 mM after 24 hrs by Annexin V-FITC/propidium iodide staining based flow cytometry (reference value: 1.6%); type: functional; how it was run: as §1
structure (smiles),measurement,setting,value
O=C(/C=C/c1ccccc1)CC(=O)/C=C/c1ccccc1,IC50,HepG2 [1],> 200 µM
O=C(/C=C/c1cccc(O)c1)CC(=O)/C=C/c1cccc(O)c1,IC50,HepG2 [1],15.1 µM
same,Stability,Serum,Stable
same,Ratio IC50,HepG2 [2],3.5
same,Activity,HepG2 [3],2.8%
same,Activity,HepG2 [4],7%
same,Activity,HepG2 [5],19.1%
same,Activity,HepG2 [6],1.4%
same,Activity,HepG2 [7],3%
same,Activity,HepG2 [8],2.8%
same,Activity,HepG2 [9],5.7%
same,Activity,HepG2 [10],12.4%
same,Activity,HepG2 [11],28.5%
same,Activity,HepG2 [12],80.2%
same,Activity,HepG2 [13],6.3%
same,Activity,HepG2 [14],6.8%
same,Activity,HepG2 [15],2.8%
same,Activity,HepG2 [16],7%
same,Activity,HepG2 [17],45%
same,Activity,HepG2 [18],7.6%
same,Activity,HepG2 [19],2%
same,Activity,HepG2 [20],2.2%
same,Activity,HepG2 [21],Dose-dependent effect
same,fold change (FC),HepG2 [22],5
same,Activity,HepG2 [23],inactive
same,Activity,HepG2 [24],inactive
same,Drug uptake,HepG2 [25],Active
same,Activity,HepG2 [26],Dose-dependent effect
same,fold change (FC),HepG2 [27],2
same,Activity,HepG2 [28],Dose-dependent effect
same,fold change (FC),HepG2 [29],1
same,Activity,HepG2 [30],inactive
same,Activity,HepG2 [31],inactive
same,Activity,HepG2 [32],inactive
same,Activity,HepG2 [33],inactive
same,Activity,HepG2 [34],inactive
same,Activity,HepG2 [35],inactive
CC(=O)N[C@@H](CS)C(=O)O [ACETYLCYSTEINE],Activity,HepG2 [36],2.6%
same,Activity,HepG2 [37],6.6%
same,Activity,HepG2 [38],1.9%
O=C(/C=C/c1ccc(C(F)(F)F)cc1)CC(=O)/C=C/c1ccc(C(F)(F)F)cc1,IC50,HepG2 [1],> 200 µM
COc1cccc(/C=C/C(=O)CC(=O)/C=C/c2cccc(OC)c2)c1,IC50,HepG2 [1],83.4 µM
O=C(/C=C/c1ccccc1O)CC(=O)/C=C/c1ccccc1O,IC50,HepG2 [1],50 µM
